# According to ChEMBL document CHEMBL3351368, “Biphenyl-4-carboxylic acid [2-(1H-indol-3-yl)-ethyl]-methylamide (CA224), a nonplanar analogue of fascaplysin, inhibits Cdk4 and tubulin polymerization: evaluation of in vitro and in vivo anticancer activity” (J Med Chem, 2014):
# Calls of active or inactive are those of the source.
# Assays:
# [1] = molecular target: Cyclin-dependent kinase 1/cyclin B1 (Homo sapiens, UniProt P06493); assay: Binding affinity to human CDK1/cyclinB1; type: protein-complex assay
# Cyclin-dependent kinase 1/cyclin B1, sequence (P06493 whole entry): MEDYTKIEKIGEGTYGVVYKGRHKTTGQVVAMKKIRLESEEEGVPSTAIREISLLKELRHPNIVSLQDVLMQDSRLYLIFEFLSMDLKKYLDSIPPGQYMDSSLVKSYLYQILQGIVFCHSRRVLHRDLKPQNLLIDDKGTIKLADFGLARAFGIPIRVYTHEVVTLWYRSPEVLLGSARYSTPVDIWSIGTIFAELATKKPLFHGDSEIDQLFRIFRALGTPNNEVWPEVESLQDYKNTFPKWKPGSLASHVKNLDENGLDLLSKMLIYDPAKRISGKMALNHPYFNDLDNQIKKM
# Cyclin-dependent kinase 1/cyclin B1, sequence (P14635 whole entry, further chain): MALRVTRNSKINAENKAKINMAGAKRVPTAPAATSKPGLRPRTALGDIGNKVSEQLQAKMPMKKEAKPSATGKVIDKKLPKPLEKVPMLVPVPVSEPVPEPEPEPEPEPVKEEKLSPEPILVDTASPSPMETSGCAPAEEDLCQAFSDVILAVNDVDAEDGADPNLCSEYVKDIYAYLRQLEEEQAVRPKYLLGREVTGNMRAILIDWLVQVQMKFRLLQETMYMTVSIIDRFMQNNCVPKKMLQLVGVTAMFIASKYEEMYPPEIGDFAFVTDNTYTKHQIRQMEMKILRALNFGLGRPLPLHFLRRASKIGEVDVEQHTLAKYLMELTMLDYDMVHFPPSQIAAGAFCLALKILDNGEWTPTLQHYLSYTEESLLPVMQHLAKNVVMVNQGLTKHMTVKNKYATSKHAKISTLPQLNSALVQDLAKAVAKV
# [2] = molecular target: CDK9/cyclin T1 (Homo sapiens, UniProt P50750); assay: Binding affinity to human CDK9/cyclinT1; type: protein-complex assay
# CDK9/cyclin T1, sequence (O60563 whole entry): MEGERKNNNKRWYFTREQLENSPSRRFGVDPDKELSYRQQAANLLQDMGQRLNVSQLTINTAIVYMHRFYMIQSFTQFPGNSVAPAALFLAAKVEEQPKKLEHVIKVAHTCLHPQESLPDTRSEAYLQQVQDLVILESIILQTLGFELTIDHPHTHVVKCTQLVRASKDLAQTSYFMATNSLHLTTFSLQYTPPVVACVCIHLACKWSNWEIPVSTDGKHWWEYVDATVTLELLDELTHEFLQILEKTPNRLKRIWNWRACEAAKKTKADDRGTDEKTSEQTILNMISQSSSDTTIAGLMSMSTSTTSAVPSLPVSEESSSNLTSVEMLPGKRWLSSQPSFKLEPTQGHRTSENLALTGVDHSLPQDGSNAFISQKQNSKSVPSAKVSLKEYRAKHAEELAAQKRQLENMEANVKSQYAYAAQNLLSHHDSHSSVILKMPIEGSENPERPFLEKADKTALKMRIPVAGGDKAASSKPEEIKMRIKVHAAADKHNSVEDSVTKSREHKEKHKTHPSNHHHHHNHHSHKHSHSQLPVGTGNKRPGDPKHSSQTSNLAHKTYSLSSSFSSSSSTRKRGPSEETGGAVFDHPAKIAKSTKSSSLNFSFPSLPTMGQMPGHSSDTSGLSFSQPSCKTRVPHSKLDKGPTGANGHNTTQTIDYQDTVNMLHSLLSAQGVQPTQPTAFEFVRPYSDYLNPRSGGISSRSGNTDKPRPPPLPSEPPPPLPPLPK
# CDK9/cyclin T1, sequence (P50750 whole entry): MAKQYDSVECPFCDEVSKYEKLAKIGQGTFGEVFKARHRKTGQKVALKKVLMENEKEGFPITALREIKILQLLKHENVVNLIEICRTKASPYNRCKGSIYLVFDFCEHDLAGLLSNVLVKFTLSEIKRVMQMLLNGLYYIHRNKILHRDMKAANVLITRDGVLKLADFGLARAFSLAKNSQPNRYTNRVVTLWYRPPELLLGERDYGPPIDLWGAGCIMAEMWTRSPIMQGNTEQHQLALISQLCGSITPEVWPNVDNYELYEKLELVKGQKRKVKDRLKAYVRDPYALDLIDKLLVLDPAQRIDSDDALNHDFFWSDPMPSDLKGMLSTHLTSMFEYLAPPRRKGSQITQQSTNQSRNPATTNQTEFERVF
# [3] = molecular target: CDK6/cyclin D1 (Homo sapiens) (UniProt P24385+Q00534); assay: Inhibition of human CDK6/cyclinD1 assessed as enzyme activity at 10 uM; type: protein-complex assay
# [4] = molecular target: Cyclin-dependent kinase 7/ cyclin H (Homo sapiens) (UniProt P51946+P50613); assay: Inhibition of human CDK7/cyclinH assessed as enzyme activity at 10 uM; type: protein-complex assay
# [5] = molecular target: Glycogen synthase kinase-3 beta (Homo sapiens) (UniProt P49841); assay: Inhibition of human GSK3beta assessed as enzyme activity at 10 uM
# Glycogen synthase kinase-3 beta (Homo sapiens), sequence (P49841 whole entry, looked up): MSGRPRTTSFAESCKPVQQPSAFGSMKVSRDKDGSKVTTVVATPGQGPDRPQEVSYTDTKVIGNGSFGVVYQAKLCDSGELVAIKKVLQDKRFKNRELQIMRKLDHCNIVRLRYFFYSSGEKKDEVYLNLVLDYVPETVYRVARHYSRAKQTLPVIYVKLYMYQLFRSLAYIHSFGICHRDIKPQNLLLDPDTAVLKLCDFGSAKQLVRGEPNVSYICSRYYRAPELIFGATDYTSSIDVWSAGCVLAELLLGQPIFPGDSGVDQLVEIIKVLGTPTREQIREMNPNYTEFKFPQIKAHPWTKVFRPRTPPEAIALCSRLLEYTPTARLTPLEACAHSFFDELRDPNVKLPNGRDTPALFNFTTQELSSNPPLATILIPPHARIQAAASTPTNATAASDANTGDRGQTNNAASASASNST
# [6] = molecular target: Dual specificity mitogen-activated protein kinase kinase 1 (Homo sapiens) (UniProt Q02750); assay: Inhibition of human MEK1 assessed as enzyme activity at 10 uM
# Dual specificity mitogen-activated protein kinase kinase 1 (Homo sapiens), sequence (Q02750 whole entry): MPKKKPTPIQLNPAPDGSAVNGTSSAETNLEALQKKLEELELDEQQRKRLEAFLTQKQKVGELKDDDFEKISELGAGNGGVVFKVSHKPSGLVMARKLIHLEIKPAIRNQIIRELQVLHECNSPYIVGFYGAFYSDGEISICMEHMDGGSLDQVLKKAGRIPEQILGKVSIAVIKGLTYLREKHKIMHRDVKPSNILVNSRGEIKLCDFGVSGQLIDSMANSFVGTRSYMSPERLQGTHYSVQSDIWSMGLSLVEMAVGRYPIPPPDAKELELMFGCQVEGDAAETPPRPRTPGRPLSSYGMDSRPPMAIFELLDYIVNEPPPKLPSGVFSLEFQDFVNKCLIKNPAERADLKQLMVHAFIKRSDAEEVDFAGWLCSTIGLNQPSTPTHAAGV
# [7] = molecular target: Platelet-derived growth factor receptor (Homo sapiens) (UniProt P09619+P16234); assay: Inhibition of human PDGFR assessed as enzyme activity at 10 uM; type: protein-complex assay
# [8] = organism: Homo sapiens; assay: Selectivity ratio of IC50 for human CDK2/cyclin A to IC50 for human CDK4/cyclin D1
# [9] = test system: NCI-H1299; assay: Growth inhibition of p53 null, pRb+ human NCI-H1299 cells after 48 hrs by MTT assay; type: functional, cell-based; conditions: NCI-H1299, 48 h
# Procedure, shortened: (§1)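 MTT cell proliferation assay. IC50 (µM) was defined as the concentration giving 50% inhibition of cell growth.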
# [10] = Growth inhibition of mouse BNL-CL2 cells after 48 hrs by MTT assay; type: functional, cell-based; conditions: BNL CL.2, 48 h; procedure, shortened: as §1
# [11] = Growth inhibition of mouse BNL-SVA.8 cells after 48 hrs by MTT assay; type: functional; procedure, shortened: as §1
# [12] = test system: NCI-H1299; assay: Cell cycle arrest in human NCI-H1299 cells assessed as accumulation of cells at G0/G1 phase at IC50 concentration after 24 hrs by flow cytometry (reference value: 56%); type: functional
# [13] = test system: NCI-H358; assay: Cell cycle arrest in human NCI-H358 cells assessed as accumulation of cells at S phase at IC50 concentration after 12 hrs by flow cytometry in presence of nocodazole for 18 hrs (reference value: 10%); type: functional
# [14] = test system: NCI-H358; assay: Cell cycle arrest in human NCI-H358 cells assessed as accumulation of cells at G2/M phase at IC50 concentration after 18 hrs by flow cytometry in presence of […] uM hydroxyurea for 18 hrs (reference value: 33%); type: functional
# [15] = Cell cycle arrest in mouse BNL-CL2 cells assessed as accumulation of cells at G2/M phase at IC50 concentration after 48 hrs by flow cytometry (reference value: 23%); type: functional
# Procedure, shortened: (§2)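 Normal (BNL CL2) and SV40 large T-antigen transformed (BNL SV A.8) mouse embryonic hepatic cells were treated at IC50 or IC70 concentration for 48 h. Analysis was by FACS, with apoptosis taken as % cells in the sub-G1 peak. Untreated cells served as control.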
# [16] = Cell cycle arrest in mouse BNL-SVA.8 cells assessed as accumulation of cells at G0/G1 phase at IC50 concentration after 48 hrs by flow cytometry (reference value: 64%); type: functional; procedure, shortened: as §2
# [17] = test system: MiaPaCa; assay: Effect on phosphorylation of Cdk1 at Tyr15 in p53His273 mutant, pRb+ human MiaPaCa cells at IC50 concentration after 48 hrs by Western blot analysis; type: functional
# [18] = molecular target: T1, Tubulin (Homo sapiens) (UniProt P68371+Q9H4B7+P0DPH7+P68366+Q13509+Q71U36+P04350+Q3ZCM7+P07437+P68363+Q9BQE3+Q6PEY2+Q13885+Q9BVA1+Q9BUF5); assay: Inhibition of tubulin (unknown origin) polymerization assessed as decrease in Vmax measured at 2.5 uM by spectrophotometry; type: protein-complex assay
# Procedure, shortened: (§3)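 Purified tubulin polymerisation followed as absorbance increase over about 4000 s. Vmax (mOD/min) is taken as the read-out, with final polymer mass also noted. Compound is tested at 2.5, 5, 10 and 25 µM alongside untreated control, paclitaxel 10 µM (enhancer) and nocodazole 10 µM (inhibitor). Curves are the average of three independent experiments.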
# [19] = molecular target: T1, Tubulin (Homo sapiens); assay: Inhibition of tubulin (unknown origin) polymerization assessed as decrease in Vmax measured at 5 uM by spectrophotometry; type: protein-complex assay; procedure, shortened: as §3
# [20] = test system: NCI-H460; assay: Induction of apoptosis in p53+, pRb+ human NCI-H460 cells assessed as fragmented nuclei/distrupted cell membrane after 24 hrs by DAPI staining-based flow cytometry; type: functional
# [21] = test system: NCI-H460; assay: Induction of apoptosis in p53+, pRb+ human NCI-H460 cells assessed as fragmented nuclei/distrupted cell membrane at 1 to 10 uM by DAPI staining-based flow cytometry; type: functional; conditions: TDE = time-dependent effect
# [22] = molecular target: CYP2C19 (Homo sapiens, UniProt P33261); assay: Inhibition of human recombinant CYP2C19 at 10 uM; type: ADME
# CYP2C19, sequence (P33261 whole entry): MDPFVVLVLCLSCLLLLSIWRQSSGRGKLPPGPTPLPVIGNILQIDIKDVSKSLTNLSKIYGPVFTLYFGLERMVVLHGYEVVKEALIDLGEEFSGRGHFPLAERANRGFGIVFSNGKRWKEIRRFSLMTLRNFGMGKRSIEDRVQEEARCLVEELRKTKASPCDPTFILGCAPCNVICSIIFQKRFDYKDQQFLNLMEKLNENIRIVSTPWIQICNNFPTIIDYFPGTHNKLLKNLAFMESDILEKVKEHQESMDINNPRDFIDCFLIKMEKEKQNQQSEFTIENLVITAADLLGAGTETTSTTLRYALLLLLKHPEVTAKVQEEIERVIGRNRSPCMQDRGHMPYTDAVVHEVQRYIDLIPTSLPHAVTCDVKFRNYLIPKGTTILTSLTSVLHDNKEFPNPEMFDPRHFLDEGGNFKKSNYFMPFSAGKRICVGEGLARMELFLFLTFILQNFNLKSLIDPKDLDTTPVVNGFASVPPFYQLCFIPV
# [23] = Efflux ratio of permeability across basolateral to apical side over apical to basolateral side in human Caco2 cells; type: ADME, cell-based; conditions: Caco-2
# [24] = AUC (0 to t) in BALB/c mouse at 1 mg/kg, iv; type: ADME, organism-based; parameters: dose 1 mg/kg, route intravenous; conditions: plasma
# Procedure, shortened: (§4)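 BALB/c mice given a single dose of 1.0 mg/kg IV or 10 mg/kg orally; plasma concentration followed over time and pharmacokinetic parameters derived from the time-concentration profile.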
# [25] = AUC (0 to infinity) in BALB/c mouse at 1 mg/kg, iv; type: ADME, organism-based; parameters: time infinity, dose 1 mg/kg, route intravenous; conditions: plasma; procedure, shortened: as §4
# [26] = Cmax in BALB/c mouse at 1 mg/kg, iv; type: ADME, organism-based; parameters: dose 1 mg/kg, route intravenous; conditions: in vivo; procedure, shortened: as §4
# [27] = Terminal half life in BALB/c mouse at 1 mg/kg, iv; type: ADME, organism-based; parameters: dose 1 mg/kg, route intravenous; conditions: in vivo, read-out: beta t1/2 (converted); procedure, shortened: as §4
# [28] = Antitumor activity against human HCT116 cells xenografted in SCID mouse assessed as inhibition of tumor growth at 100 mg/kg, ip relative to untreated control; type: functional; conditions: HCT-116, ip, route intraperitoneal
# Procedure, shortened: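 SCID male mice, 18-25 g, 6-8 weeks old, received 6.6 × 10^6 HCT-116 cells subcutaneously on the dorsal side. Randomized into groups of 7 at 4-6 mm tumors (about 5 days), then dosed intraperitoneally for 9 consecutive days. Tumor size recorded every 2-5 days, weight = L×W²×0.5; %GI = 100 − %T/C. Body weight taken daily relative to start; Student t-test.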
# [29] = Displacement of ethidium bromide from closed circular plasmid DNA (unknown origin) by fluorescence quenching assay
# [30] = Cell cycle arrest in mouse BNL-SVA.8 cells assessed as accumulation of cells at subG1 phase at IC70 concentration after 48 hrs by flow cytometry; type: functional; procedure, shortened: as §2
# [31] = Cell cycle arrest in human WI38 cells assessed as accumulation of cells at G2/M phase by flow cytometry; type: functional, cell-based; conditions: WI-38
# [32] = test system: LS174T; assay: Reduction cyclin B1 level in p53+, pRb+ human LS 174T cells at IC50 concentration after 24 hrs by Western blot analysis
# [33] = test system: NCI-H1299; assay: Induction of apoptosis in p53 null, pRb+ human NCI-H1299 cells assessed as fragmented nuclei/distrupted cell membrane after 24 hrs by DAPI staining-based flow cytometry
structure (smiles),measurement,setting,value
CN(CCc1c[nH]c2ccccc12)C(=O)c1ccc(-c2ccccc2)cc1,IC50,[1],> 500 µM
same,IC50,[2],> 1000 µM
same,inhibition,[3],inactive
same,inhibition,[4],inactive
same,inhibition,[5],inactive
same,inhibition,[6],inactive
same,inhibition,[7],inactive
same,Ratio IC50,[8],84
same,IC50,[9],2.5 µM
same,IC50,[10],2.6 µM
same,IC50,[11],3.8 µM
same,Activity,[12],22%
same,Activity,[13],10%
same,Activity,[14],72%
same,Activity,[15],54%
same,Activity,[16],31%
same,Activity,[17],inactive
same,Activity (milli optical density/minute),[18],6.2
same,Activity (milli optical density/minute),[19],2.1
same,Activity,[20],Dose-dependent effect
same,Activity,[21],tde
same,inhibition at 10 µM,[22],19%
same,efflux ratio,[23],1.1
same,AUC(0-t),[24],187 ng·h/mL
same,AUC(0-inf),[25],189 ng·h/mL
same,Cmax,[26],371 ng/mL
same,half-life,[27],19.8 min
same,inhibition in vivo at 100 mg/kg,[28],80%
same,inhibition,[29],inactive
same,Activity,[30],44%
same,Activity,[31],Active
same,inhibition,[32],Active
same,Activity,[33],Dose-dependent effect
